Results pooled from the literature.
Each line is one published result; the experiments were not run side by side.
Organism: Leishmania major
Effect on: parasite growth
Setting: promastigote

Cc1nc2ccc(Cl)cn2c1C(=O)N1CCN(Cc2cn(-c3cccc(Cl)c3)nn2)CC1
IC50 (resazurin; 72 h): 47.1 µM

C[C@@H]1[C@H](O)[C@@H](C)/C=C/C=C/C=C/C=C/C=C/C=C/C=C/[C@H](O[C@@H]2O[C@H](C)[C@@H](O)[C@H](N)[C@@H]2O)C[C@@H]2O[C@](O)(C[C@@H](O)C[C@@H](O)[C@H](O)CC[C@@H](O)C[C@@H](O)CC(=O)O[C@H]1C)C[C@H](O)[C@H]2C(=O)O
IC50 (24 h): 0.243 µM

CCCCCCCCCc1cn(CCN2CCN(C(=O)c3c(C)nc4ccc(Cl)cn34)CC2)nn1
IC50 (resazurin; 72 h): 62 µM

CC1(C)OB(CC2c3ccccc3C(=O)N2C2CCCCC2)OC1(C)C (stereo not drawn)
IC50: 11.5 µM

CC(=O)Oc1ccc(-c2oc3cc(OC(C)=O)cc(O)c3c(=O)c2OC(C)=O)cc1
IC50 (48 h): 14.9 µM

O=S(=O)(c1ccc(-c2ccc3ncnc(Nc4ccc(OCc5ccccc5)c(Cl)c4)c3c2)cc1)N1CCOCC1
EC50 (resazurin): 0.47 µM

C[C@@H]1[C@H](O)[C@@H](C)/C=C/C=C/C=C/C=C/C=C/C=C/C=C/[C@H](O[C@@H]2O[C@H](C)[C@@H](O)[C@H](N)[C@@H]2O)C[C@@H]2O[C@](O)(C[C@@H](O)C[C@@H](O)[C@H](O)CC[C@@H](O)C[C@@H](O)CC(=O)O[C@H]1C)C[C@H](O)[C@H]2C(=O)O
IC50: 0.83 µM

CCCc1cn(CCN2CCN(C(=O)c3c(C)nc4ccc(Cl)cn34)CC2)nn1
IC50 (resazurin; 72 h): 475 µM

C[C@@H]1[C@H](O)[C@@H](C)/C=C/C=C/C=C/C=C/C=C/C=C/C=C/[C@H](O[C@@H]2O[C@H](C)[C@@H](O)[C@H](N)[C@@H]2O)C[C@@H]2O[C@](O)(C[C@@H](O)C[C@@H](O)[C@H](O)CC[C@@H](O)C[C@@H](O)CC(=O)O[C@H]1C)C[C@H](O)[C@H]2C(=O)O
IC50 (48 h): 3.68 µM
